Laboratory results: PMC6911266 (Nature, 2019)
Numbering of substitutions follows the chain as printed. Several values for one entry are separate records, joined by “and”; a condition that tells them apart may be missing. Identical values can stand only once. Like-named read-outs stand apart in the source and are kept apart here.

Legend:
[1] = test system: P. falciparum 7G8^7G8+C350R parasite line; experiment: Parasite drug susceptibility assay; assay type: cell-based, Plasmodium falciparum; conditions: 72 h, asynchronous asexual blood stages
Procedure, shortened: (§1)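 Asynchronous asexual blood-stage parasites were seeded at 0.3% parasitemia and 1% hematocrit into 2-fold, 10-point test compound dilutions. Incubation was 72 h at 37°C under 5% O2/5% CO2/90% N2. Final parasitemia was read by flow cytometry. IC50 came from nonlinear regression, 4 independent assays in duplicate, with two-tailed Mann-Whitney U tests.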

[2] = test system: P. falciparum 7G8^7G8 parasite line; experiment: Parasite drug susceptibility assay; assay type: cell-based, Plasmodium falciparum; conditions: 72 h, asynchronous asexual blood stages
Procedure, shortened: as §1

[3] = test system: P. falciparum WT (3D7) parasite line; experiment: Parasite drug susceptibility assay; assay type: cell-based, Plasmodium falciparum; conditions: 72 h, asynchronous asexual blood stages
Procedure, shortened: as §1

[4] = test system: P. falciparum Dd2^Dd2 parasite line; experiment: Parasite drug susceptibility assay; assay type: cell-based, Plasmodium falciparum; conditions: 72 h, asynchronous asexual blood stages
Procedure, shortened: as §1

[5] = test system: P. falciparum 7G8^7G8+F145I parasite line; experiment: Parasite drug susceptibility assay; assay type: cell-based, Plasmodium falciparum; conditions: 72 h, asynchronous asexual blood stages
Procedure, shortened: as §1

[6] = target: T1, PfCRT 7G8 (Plasmodium falciparum, UniProt W7FI62); assay type: biochemical
T1 sequence (W7FI62 1-424): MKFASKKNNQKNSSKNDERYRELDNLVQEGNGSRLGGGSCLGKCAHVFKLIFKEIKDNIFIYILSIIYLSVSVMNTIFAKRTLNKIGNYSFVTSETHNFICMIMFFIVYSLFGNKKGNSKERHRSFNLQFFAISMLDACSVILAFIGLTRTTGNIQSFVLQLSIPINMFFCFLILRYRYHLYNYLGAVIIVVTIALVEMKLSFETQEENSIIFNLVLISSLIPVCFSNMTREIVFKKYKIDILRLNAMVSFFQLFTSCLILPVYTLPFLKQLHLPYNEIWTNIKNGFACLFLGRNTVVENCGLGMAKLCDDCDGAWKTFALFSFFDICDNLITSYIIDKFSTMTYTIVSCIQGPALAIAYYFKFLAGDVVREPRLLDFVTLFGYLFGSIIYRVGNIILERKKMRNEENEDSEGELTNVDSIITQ

[7] = target: T1, PfCRT 7G8; experiment: Scintillation proximity assay; assay type: binding; conditions: for competition of [3H]-Arg binding (in words): 125 nM [3H]-Arg, 1 μM CQ or PPQ, 0.1 μM amodiaquine, 1 mM Arg, Lys or Leu
[8] = target: T2, PfCRT 7G8+C289A (Plasmodium falciparum, UniProt W7FI62, C289A); experiment: Transport; assay type: biochemical; conditions: read-out: IC50 (concentration yielding half-maximal reduction of [3H]-CQ transport); 100 nM [3H]-CQ, 1 min
T2 sequence (W7FI62 1-424 C289A): T1 sequence (W7FI62 1-424) with C289A
Procedure, shortened: (§2)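 Proteoliposomes with the PfCRT variant (40 ng PfCRT per assay) have a lumen of 100 mM KPi, pH 7.5, with 2 mM β-mercaptoethanol. They are diluted into 100 mM Tris/Mes, pH 5.5, with 100 nM [3H]-CQ (5.45 Ci/mmol) and increasing β-mercaptoethanol, and uptake runs for 1 min. Values are corrected for mock uptake on nitrocellulose filters and for control liposomes lacking PfCRT. IC50 is the β-mercaptoethanol concentration halving transport.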

[9] = target: T3, PfCRT 7G8+C301A (Plasmodium falciparum, UniProt W7FI62, C301A); experiment: Transport; assay type: biochemical
T3 sequence (W7FI62 1-424 C301A): T1 sequence (W7FI62 1-424) with C301A
Procedure, shortened: as §2

[10] = target: T4, Plasmodium falciparum chloroquine resistance transporter PfCRT, 7G8 isoform (Plasmodium falciparum (isolate 7G8), UniProt W7FI62); experiment: radioligand binding
[11] = target: T4, Plasmodium falciparum chloroquine …; experiment: radioligand binding; remark: listed apart in the source
[12] = target: T4, Plasmodium falciparum chloroquine …; experiment: radioligand binding; remark: listed apart in the source
[13] = substrate: N=C(N)NCCC[C@H](N)C(=O)O; experiment: cells, lysate or membranes named
[14] = read-out: IC50 (concentration yielding half-maximal reduction of [3H]-CQ transport), 100 nM [3H]-CQ, 1 min

CCNCCCC(C)Nc1ccnc2cc(Cl)ccc12 (stereo not drawn) [md-CQ, monodesethyl-chloroquine]
IC50 [1]: 0.0365 ± 0.002 µM
IC50 [2]: 0.919 ± 0.125 µM
IC50 [3]: 0.0486 ± 0.0031 µM
IC50 [4]: 1.8 ± 0.199 µM
IC50 [5]: 0.0478 ± 0.0025 µM

COc1ccc(CCN(C)CCCC(C#N)(c2ccc(OC)c(OC)c2)C(C)C)cc1OC (stereo not drawn) [verapamil]
inhibition of [3H]-CQ and [3H]-Arg uptake (in words) [6]: partial to strong inhibition

N=C(N)NCCC[C@H](N)C(=O)O [Arg, arginine]
Vmax, transport in proteoliposomes ([6]; initial rates over 3 s, Michaelis-Menten fit): 190 nmol/mg/min
time course of uptake (in words) ([6]; pH gradient 5.5–7.5 and membrane potential (valinomycin)): maximal within one minute
competition of [3H]-Arg binding (in words) [7]: effectively competed
EC50 ([7]; half-maximal binding constant (EC50) of [3H]-Arg binding, SPA, isotopic dilution of 125 nM [3H]-Arg with non-radiolabeled Arg): ~400 µM and 397 µM

CCN(CC)Cc1cc(Nc2ccnc3cc(Cl)ccc23)ccc1O [amodiaquine]
competition of [3H]-Arg binding (in words) [7]: effectively competed

NCCCC[C@H](N)C(=O)O [lysine]
competition of [3H]-Arg binding (in words) [7]: effectively competed

OCCS [β-mercaptoethanol]
IC50 [6, 14]: 1240 ± 140 µM
IC50 [8]: 2580 ± 390 µM
remaining [3H]-CQ transport activity ([9]; compared to the activity in the absence of the reducing agent): 60.2 ± 8.2%
IC50 [9, 14]: 4170 ± 160 µM

B1: Fab CTC (Fab, V domains shown)
VH: EVQLVESGGGLVQPGGSLRLSCAASGFNVSYSYIHWVRQAPGKGLEWVASIYPYSGYTSYADSVKGRFTISADTSKNTAYLQMNSLRAEDTAVYYCARYGSNYSFWYRGSSVTYAIDYWGQGTLVTVSS
VL: DIQMTQSPSSLSASVGDRVTITCRASQSVSSAVAWYQQKPGKAPKLLIYSASSLYSGVPSRFSGSRSGTDFTLTISSLQPEDFATYYCQQSSTWPITFGQGTKVEIK
IC50 [10]: 0.15 µM
IC50 [11]: 0.2 µM
IC50 [12]: 0.18 µM

B2: PfCRT 7G8 (Plasmodium falciparum 7G8) (protein)
chain: T1 sequence (W7FI62 1-424)
Km [13]: 1.30 ± 0.20 µM
Vmax [13]: 189.2 ± 9.1 nmol/mg/min
